Experimental data taken from ChEMBL document CHEMBL5058577, “EUbOPEN Chemogenomics Library 2 (Multiplex)” (2022).

Test system: HEK-293T
Test: Multiplex assay against HEK293T
Assay type: toxicity, cell-based
Conditions: human
How it was run: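 Per cents of healthy-nucleus cells form the tubulin, mitochondrial-mass and membrane-permeability phenotype values. Live cells were stained at seeding with Hoechst33342, BioTracker Green Microtubule Cytoskeleton Dye, MitoTracker Red and Annexin V Alexa Fluor 680. After compound addition they were imaged on a CQ1 microscope at 37°C and 5% CO2, and CellPathfinder machine-learning gating split them into Hoechst high-intensity objects or normal cells, normal cells into healthy, pyknosed or fragmented nuclei, and pyknosed cells into mitotic or apoptotic.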

[1] = 12 h, 1 µM, compound concentration 1 uM, replicate 1
[2] = 12 h, 1 µM, compound concentration 1 uM, replicate 2
[3] = 12 h, 10 µM, compound concentration 10 uM, replicate 1
[4] = 12 h, 10 µM, compound concentration 10 uM, replicate 2
[5] = 24 h, 1 µM, compound concentration 1 uM, replicate 1
[6] = 24 h, 1 µM, compound concentration 1 uM, replicate 2
[7] = 24 h, 10 µM, compound concentration 10 uM, replicate 1
[8] = 24 h, 10 µM, compound concentration 10 uM, replicate 2
[9] = 48 h, 1 µM, compound concentration 1 uM, replicate 1
[10] = 48 h, 1 µM, compound concentration 1 uM, replicate 2
[11] = 48 h, 10 µM, compound concentration 10 uM, replicate 1
[12] = 48 h, 10 µM, compound concentration 10 uM, replicate 2

SMILES: CCCCCC(O)/C=C/[C@H]1C(=O)CC(O)C1C/C=C\CCCC(=O)O (stereo not given in full)
- Population Apoptotic (%) [1]: 29%
- Population Fragmented Nuclei (%) [1]: 8%
- Population Healthy Nuclei (%) [1]: 80%
- Population Hoechst High Intensity Objects (%) [1]: 8%
- Population Membrane Permeable-Phenotype (%) [1]: 0%
- Population Mitochondria Different-Phenotype (%) [1]: 44%
- Population Mitotic Cells (%) [1]: 70%
- Population Normal (%) [1]: 91%
- Population Pyknosed Nuclei (%) [1]: 11%
- Population Tubulin-Different-Phenotype (%) [1]: 23%
- Total Cell Count [1]: 409
- Population Apoptotic (%) [2]: 39%
- Population Fragmented Nuclei (%) [2]: 7%
- Population Healthy Nuclei (%) [2]: 83%
- Population Hoechst High Intensity Objects (%) [2]: 6%
- Population Mitochondria Different-Phenotype (%) [2]: 56%
- Population Mitotic Cells (%) [2]: 60%
- Population Normal (%) [2]: 93%
- Population Pyknosed Nuclei (%) [2]: 9%
- Population Tubulin-Different-Phenotype (%) [2]: 20%
- Total Cell Count [2]: 383
- Population Apoptotic (%) [3]: 48%
- Population Fragmented Nuclei (%) [3]: 6%
- Population Healthy Nuclei (%) [3]: 79%
- Population Hoechst High Intensity Objects (%) [3]: 9%
- Population Membrane Permeable-Phenotype (%) [3]: 0%
- Population Mitochondria Different-Phenotype (%) [3]: 48%
- Population Mitotic Cells (%) [3]: 51%
- Population Normal (%) [3]: 90%
- Population Pyknosed Nuclei (%) [3]: 14%
- Population Tubulin-Different-Phenotype (%) [3]: 31%
- Total Cell Count [3]: 409
- Population Apoptotic (%) [4]: 54%
- Population Healthy Nuclei (%) [4]: 77%
- Population Hoechst High Intensity Objects (%) [4]: 7%
- Population Mitochondria Different-Phenotype (%) [4]: 59%
- Population Mitotic Cells (%) [4]: 46%
- Population Normal (%) [4]: 92%
- Population Pyknosed Nuclei (%) [4]: 15%
- Population Tubulin-Different-Phenotype (%) [4]: 25%
- Total Cell Count [4]: 343
- Population Apoptotic (%) [5]: 40%
- Population Fragmented Nuclei (%) [5]: 8%
- Population Healthy Nuclei (%) [5]: 83%
- Population Hoechst High Intensity Objects (%) [5]: 3%
- Population Membrane Permeable-Phenotype (%) [5]: 1%
- Population Mitochondria Different-Phenotype (%) [5]: 22%
- Population Mitotic Cells (%) [5]: 59%
- Population Normal (%) [5]: 96%
- Population Pyknosed Nuclei (%) [5]: 8%
- Population Tubulin-Different-Phenotype (%) [5]: 11%
- Total Cell Count [5]: 611
- Population Apoptotic (%) [6]: 44%
- Population Fragmented Nuclei (%) [6]: 7%
- Population Healthy Nuclei (%) [6]: 84%
- Population Hoechst High Intensity Objects (%) [6]: 7%
- Population Membrane Permeable-Phenotype (%) [6]: 0%
- Population Mitochondria Different-Phenotype (%) [6]: 41%
- Population Mitotic Cells (%) [6]: 55%
- Population Normal (%) [6]: 92%
- Population Pyknosed Nuclei (%) [6]: 7%
- Population Tubulin-Different-Phenotype (%) [6]: 14%
- Total Cell Count [6]: 492
- Population Apoptotic (%) [7]: 27%
- Population Fragmented Nuclei (%) [7]: 10%
- Population Healthy Nuclei (%) [7]: 75%
- Population Hoechst High Intensity Objects (%) [7]: 4%
- Population Membrane Permeable-Phenotype (%) [7]: 0%
- Population Mitochondria Different-Phenotype (%) [7]: 29%
- Population Mitotic Cells (%) [7]: 72%
- Population Normal (%) [7]: 95%
- Population Pyknosed Nuclei (%) [7]: 13%
- Population Tubulin-Different-Phenotype (%) [7]: 16%
- Total Cell Count [7]: 523
- Population Apoptotic (%) [8]: 44%
- Population Fragmented Nuclei (%) [8]: 9%
- Population Healthy Nuclei (%) [8]: 77%
- Population Hoechst High Intensity Objects (%) [8]: 9%
- Population Mitochondria Different-Phenotype (%) [8]: 50%
- Population Mitotic Cells (%) [8]: 55%
- Population Normal (%) [8]: 90%
- Population Tubulin-Different-Phenotype (%) [8]: 21%
- Total Cell Count [8]: 388
- Population Apoptotic (%) [9]: 29%
- Population Fragmented Nuclei (%) [9]: 12%
- Population Healthy Nuclei (%) [9]: 79%
- Population Hoechst High Intensity Objects (%) [9]: 1%
- Population Membrane Permeable-Phenotype (%) [9]: 1%
- Population Mitochondria Different-Phenotype (%) [9]: 20%
- Population Mitotic Cells (%) [9]: 70%
- Population Normal (%) [9]: 98%
- Population Pyknosed Nuclei (%) [9]: 7%
- Population Tubulin-Different-Phenotype (%) [9]: 8%
- Total Cell Count [9]: 864
- Population Apoptotic (%) [10]: 30%
- Population Fragmented Nuclei (%) [10]: 13%
- Population Healthy Nuclei (%) [10]: 81%
- Population Hoechst High Intensity Objects (%) [10]: 3%
- Population Membrane Permeable-Phenotype (%) [10]: 2%
- Population Mitochondria Different-Phenotype (%) [10]: 19%
- Population Mitotic Cells (%) [10]: 69%
- Population Normal (%) [10]: 96%
- Population Pyknosed Nuclei (%) [10]: 5%
- Population Tubulin-Different-Phenotype (%) [10]: 7%
- Total Cell Count [10]: 775
- Population Apoptotic (%) [11]: 22%
- Population Fragmented Nuclei (%) [11]: 12%
- Population Healthy Nuclei (%) [11]: 79%
- Population Hoechst High Intensity Objects (%) [11]: 1%
- Population Membrane Permeable-Phenotype (%) [11]: 0%
- Population Mitochondria Different-Phenotype (%) [11]: 17%
- Population Mitotic Cells (%) [11]: 77%
- Population Normal (%) [11]: 98%
- Population Pyknosed Nuclei (%) [11]: 8%
- Population Tubulin-Different-Phenotype (%) [11]: 7%
- Total Cell Count [11]: 815
- Population Apoptotic (%) [12]: 51%
- Population Fragmented Nuclei (%) [12]: 10%
- Population Healthy Nuclei (%) [12]: 80%
- Population Hoechst High Intensity Objects (%) [12]: 3%
- Population Mitochondria Different-Phenotype (%) [12]: 26%
- Population Mitotic Cells (%) [12]: 48%
- Population Normal (%) [12]: 96%
- Population Tubulin-Different-Phenotype (%) [12]: 8%
- Total Cell Count [12]: 544
